High-throughput results from PubChem BioAssay.
M4 PAM: CHRM4 positive allosteric modulation. CHO-K1 hM4/Gqi5, Fluo-8 calcium fluorescence, ACh EC20; 0% = ACh EC20, 100% = maximal ACh. activation, % at 3 µM. hit rate 0.4% among 360,000. AID 624126;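 active = activation above its plate's cutoff, the mean activation of sample wells plus 3 SD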
Target sequence (P08173 whole entry, looked up): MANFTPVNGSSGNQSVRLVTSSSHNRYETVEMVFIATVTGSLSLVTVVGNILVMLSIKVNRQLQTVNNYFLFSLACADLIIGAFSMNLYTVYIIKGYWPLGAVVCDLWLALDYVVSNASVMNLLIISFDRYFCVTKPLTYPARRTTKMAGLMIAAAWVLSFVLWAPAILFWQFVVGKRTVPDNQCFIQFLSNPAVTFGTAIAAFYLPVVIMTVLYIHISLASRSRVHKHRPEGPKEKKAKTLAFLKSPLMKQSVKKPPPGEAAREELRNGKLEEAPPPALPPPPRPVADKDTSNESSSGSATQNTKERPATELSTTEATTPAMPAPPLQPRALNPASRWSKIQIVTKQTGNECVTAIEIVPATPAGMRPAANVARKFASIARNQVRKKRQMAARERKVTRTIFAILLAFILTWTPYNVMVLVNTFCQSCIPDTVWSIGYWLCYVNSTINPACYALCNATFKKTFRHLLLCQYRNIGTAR
M5 antag: blocks acetylcholine activation of human M5 receptor. hit rate 0.59% among 360,000. P08912. CHO-hM5 cells, Fluo-8 calcium fluorescence, ACh EC80. inhibition, % at 3 µM;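 active = inhibition above a per-plate cutoff, the mean of that plate's test compounds plus 3 SD, cut at about 27% in these data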
CHRM4 agonist: agonists of human muscarinic M4 receptor (CHRM4); CHO-K1 hM4/Gqi5, Fluo-8 calcium fluorescence; vehicle 0%, full acetylcholine response 100%; activation, % at 3 µM; hit rate 0.14% among 360,000; AID 624127;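 active = activation above the run mean over all test wells plus 3 SD, cut at about 32% in these data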;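 also: peak over basal fluorescence ratio per well then scaled between controls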
M5 PAM: positive allosteric modulators of human muscarinic M5 receptor; P08912; CHO-K1 hM5, Fluo-8 calcium, ACh EC20 PAM; 0% = ACh EC20, 100% = ACh EC100; activation, % at 3 µM; hit rate 0.3% among 360,000; AID 624038;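 active = activation above the run cutoff, the mean activation of all test compounds plus 3 SD, cut at about 18% in these data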
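System – CHO-K1 hM5 cells · Compound – 3 µM, single dose · Incubation – compound preincubation 140 s before EC20 acetylcholine addition · Technique – Fluo-8 calcium fluorescence · Measure – Max/basal fluorescence ratio as % of EC20–EC100 ACh window · Benchmarks – low control EC20 acetylcholine (0%), high control EC100 acetylcholine (100%) · Replication – singlicate, one well per test compound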
M4 antag: antagonists of human muscarinic M4 receptor (CHRM4); P08173; CHO-hM4 cells, ACh EC80, Fluo-8 calcium fluorescence; inhibition, % at 3 µM; hit rate 0.73% among 360,000; AID 624125;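 active = inhibition above its plate's cutoff, the mean inhibition of sample wells plus 3 SD, cut at about 27% in these data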
M5 ag: agonists of human muscarinic M5 receptor (CHRM5); P08912; CHO-K1 hM5 cells, Fluo-8 calcium fluorescence; 0% DMSO wells, 100% maximal acetylcholine response; activation, % at 3 µM; hit rate 0.19% among 360,000; AID 624037;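 active = activation above the run's mean over test compounds plus 3 SD, cut at about 23% in these data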;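 also: signal is peak over basal fluorescence ratio across the kinetic read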
Of the large screens only hits and unclear results are named; the others gave an inactive call; ! = not active in a repeat. Most compounds without a hit are left out; they make up all but 1.8% or so of the library.

CCOc1ccc(S(=O)(=O)NCCc2cn3ccccc3n2)cc1	M4 PAM 16
c1ccc2c(c1)COc1c3cc4c(cc3nn1-2)OCO4	M4 PAM 20
COc1ccc(Cc2nnc(NC(=O)CSc3ccccc3)s2)cc1OC	M5 ag 28.5
c1ccc2c(CCNc3ncnc4nc[nH]c34)cccc2c1	M5 antag 33.4, M4 antag 28.8
O=C(NCCCN1CCOCC1)NC1CCCCC1	none
O=C(NCc1ccc2c(c1)OCO2)Nc1ccc([N+](=O)[O-])cc1	M5 antag 38
COC(c1ccccc1)c1nnc(CCC(=O)N2CCN(Cc3cccs3)CC2)o1 (configuration not stated)	none
CCC1CCCCN1CCCNC(=O)c1cn(CC)c2ccc(S(=O)(=O)N(C)C3CCCCC3)cc2c1=O (configuration not stated)	M4 antag 33
CCOC(=O)c1ccc(NC(=S)N2CCSC2c2ccc(Cl)cc2)cc1 (configuration not stated)	CHRM4 agonist 61, M4 antag 28, M5 ag 35
S=c1[nH]nc(-c2cccnc2)n1C1CCCCC1	M4 PAM 25.8
CCOC(=O)/C=c1\s/c(=C\c2ccc(C)cc2)c(=O)n1CC(=O)NCc1ccco1	M4 PAM 19
COc1ccc2c(C)cc(=O)[nH]c2c1	M4 PAM 23, M5 PAM 40
O=C(CCCCC(=O)NN=Cc1ccc2c(c1)CCC2)NN=Cc1ccc2c(c1)CCC2	none
COc1cccc(CNC(=O)[C@@H]2CCCN2C(=O)[C@@H]2CCCN2)c1	none
CC(C)(C)OC(=O)N(CC1CCNCC1)C(=O)c1[nH]c(C(F)(F)F)nc1-c1ccccc1	none
OC(c1cccnc1)c1nc(-c2cccc(F)c2)cs1 (configuration not stated)	none
c1ccc(Nc2nc(-c3ccncc3)nc3ccccc23)cc1	none
O=C1CCCCC(=O)N(c2ccccc2)c2ccccc21	M5 PAM 18.2
Cc1cc(C(=O)N2CCC2(C)C(=O)O)c(C)o1 (configuration not stated)	M4 PAM 18.1
c1ccc(CNc2ncnc3ccccc23)cc1	CHRM4 agonist 33.8!, M4 antag 38.2!, M5 ag 24.0!
Cc1ccsc1/C=N/NC(=O)c1nnn(-c2nonc2N)c1-c1ccc2c(c1)OCO2	none
Cc1c(C(=O)N2CCN(c3ccccn3)CC2)oc2c1C(=O)CC(C)(C)C2	none
CC(=O)NC(C)(c1ccccc1)c1nc(-c2cccc(C#N)c2)cs1 (configuration not stated)	none
CCc1ccc(OCc2nnc(SCc3ccc(C(=O)O)cc3)o2)cc1	M4 PAM 27.1
Cc1cccc(C)c1-n1nnnc1C(c1ccnc2ccccc12)N(Cc1ccccc1)Cc1ccccc1 (configuration not stated)	none
CC(=O)Nc1nc2cc3c(cc2s1)OCO3	M5 ag 38
CCOC(=O)[C@]12CCCC=C1N(Cc1ccc3c(c1)OCO3)C(=O)[C@H](CC(=O)N1CCCCC1)C2	none
CC(C)C(=O)N1CCC1(C)C(=O)Nc1cc(-c2ccccc2)nn1C (configuration not stated)	none
CC(=O)Nc1ccccc1NC(=O)C/C(C)=N/NC(=O)c1ccc([N+](=O)[O-])c(Cl)c1	M4 PAM 24
CCC1=NN(C(=O)c2ccc(C)cc2)C(O)(c2ccc(Br)cc2)C1 (configuration not stated)	none
CCC(C)(O)c1cnc(CC(C)C)c(=O)n1O (configuration not stated)	none
CCCCN1C(=O)C(CC(=O)NCCc2ccccn2)CC(C(=O)N2CCCCCC2)=C1C (configuration not stated)	none
COc1ccc(Cc2nnc(NC(=O)CSc3ccccc3)s2)cc1	none
CCc1cc(-c2n[nH]c(=S)n2-c2ccccc2C)cs1	M4 PAM 31.0
CC(C)NC(=O)C1(C)CN(S(C)(=O)=O)CC(=O)N1C1CC1 (configuration not stated)	none
CC(=O)c1c(N)c(C#N)c(C)n1-c1ccc(Br)cc1	M5 antag 27, M5 PAM 35
COc1ccc(NC(=O)Nc2ccc3c(c2)C(=O)N([C@H](C)CO)C[C@H](C)[C@@H](CN(C)S(C)(=O)=O)O3)cc1	none
Cc1cc(C)nc(-n2nc(C)c(Sc3ccc(F)cc3)c2N)n1	M4 PAM 22.6
O=C(O)CC1(O)C(=O)N(Cc2ccccc2)c2ccccc21 (configuration not stated)	none
Cc1cccc(C)c1-n1nnnc1C1(C)CCC(=O)N1C1CC1 (configuration not stated)	none
COc1ccc(OC)c(-n2c(SCC(=O)NCc3ccco3)nnc2-c2c[nH]c3ccccc23)c1	M4 antag 40.5
COc1ccc(-n2ncc3c(N4CCC(C)CC4)ncnc32)cc1	none
CC(O)[C@@H](C(=O)N1CCNCC1)n1cc(CCCCN)nn1 (some centres not stated)	CHRM4 agonist active
Cc1cc(/C=C2\SC(=S)N(C)C2=O)c(C)n1-c1ccccc1O	M4 antag 26.9
CS(=O)(=O)c1ccccc1-c1nnc(NC(=O)c2ccco2)o1	M4 antag 39
OCC1(Cc2ccccc2)CCCN(Cc2ccc(-c3ccco3)cc2)C1 (configuration not stated)	none
CC[C@@H](C)[C@@H]1CN([C@@H](C)CN2CCC[C@H]2CN2C(N)=NC[C@H]2CC(C)C)C(=N)N1CCCC1CCCC1	none
Cc1ccccc1C(=O)NNC(=S)NC(=O)c1ccc(Cl)cc1Cl	CHRM4 agonist 84, M5 ag 53
CCCCNC(=O)C[C@@H]1C[C@@]2(C(=O)OC)CCCCC=C2N(Cc2ccc(Cl)cc2Cl)C1=O	none
CC(C)=CCC[C@H](C)C[C@@H]1Cc2[nH][nH]c(=O)c2[C@@H](c2ccc(F)cc2)O1	none
C[C@@H]1CC=C[C@H]2[C@H]1C(=O)N(Cc1ccccc1)[C@H]2c1ccc2ccccc2c1Br	M5 PAM 22
Cc1cc(C(=O)Nc2ccc(S(=O)(=O)Nc3onc(C)c3C)cc2)c(C)o1	none
CC1CCCCN1CCCNC(=O)C1CCN(c2nc3ccccc3o2)CC1 (configuration not stated)	M4 antag 55
CCCCCCCCCCn1c2c(c(=N)c3c1CCC3)CCC2	M5 antag 39, M4 antag 28
CC1CCCCN1C(=O)CSc1nc(N)cc(=O)[nH]1 (configuration not stated)	none
CC1(C(=O)Nc2cccc(Oc3ccccc3)c2)CCN1Cc1cccc2c1OCO2 (configuration not stated)	none
Cc1ccc(C)c(-n2c(=O)c(C#N)cc3c(=O)n4ccccc4nc32)c1	M5 PAM 27.6
C#CCNC(=O)C[C@@H]1C[C@@]2(C(=O)OC)CC(C)(C)CC=C2N(CCCCCCCC)C1=O	none
